The text below walks through data of ChEMBL document CHEMBL1141362, “Synthesis and solid-phase purification of anthranilic sulfonamides as CCK-2 ligands” (Bioorg Med Chem Lett, 2007).

A word on the Ki: it is the equilibrium dissociation constant of an inhibitor or competing ligand from its target.

A value given as a limit tells only on which side of the number the result lay.

Series [1] addresses T1, Gastrin/cholecystokinin type B receptor (Homo sapiens, UniProt P32239).
T1 sequence (P32239 whole entry): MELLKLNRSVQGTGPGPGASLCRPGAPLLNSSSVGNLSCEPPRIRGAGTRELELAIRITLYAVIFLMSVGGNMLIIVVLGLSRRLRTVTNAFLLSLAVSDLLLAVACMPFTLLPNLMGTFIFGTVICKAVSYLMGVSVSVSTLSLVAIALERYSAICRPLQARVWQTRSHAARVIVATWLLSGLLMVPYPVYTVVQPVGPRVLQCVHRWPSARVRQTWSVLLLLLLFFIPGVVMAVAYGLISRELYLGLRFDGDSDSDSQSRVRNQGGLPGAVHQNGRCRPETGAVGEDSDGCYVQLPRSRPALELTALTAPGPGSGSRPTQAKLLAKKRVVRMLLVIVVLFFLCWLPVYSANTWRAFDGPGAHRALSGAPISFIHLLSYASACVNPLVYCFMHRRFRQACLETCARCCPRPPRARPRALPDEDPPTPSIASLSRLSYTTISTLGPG
In words: Displacement of [125I]CCK-8S from CCK2 receptor. The essentials: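 Apparent antagonist equilibrium dissociation constant, reported as its negative logarithm, derived by the Cheng–Prusoff method from the concentration displacing 50% of 125I-CCK-8S (pIC50). Values are ±0.3 log units unless stated otherwise.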

Series [2] is described as follows: Metabolic stability in rat liver microsomes after 30 mins. The format is ADME, Microsome. The settings on record: read-out: Stability. In a few lines: (§1)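 Compound incubated with human or rat liver microsomes to assess stability toward CYP450 oxidation. The read-out is percent of parent compound remaining after 30 min.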
On the technique in general: Microsomes from liver hold many membrane-bound enzymes, among them those of drug oxidation.

Series [3] can be described thus: Metabolic stability in human liver microsomes after 30 mins. The settings on record: read-out: Stability. Format: ADME, Microsome. The essentials:
as §1

Series [4] concerns the target T2, Cholecystokinin receptor type A (Homo sapiens, UniProt P32238).
T2 sequence (P32238 whole entry): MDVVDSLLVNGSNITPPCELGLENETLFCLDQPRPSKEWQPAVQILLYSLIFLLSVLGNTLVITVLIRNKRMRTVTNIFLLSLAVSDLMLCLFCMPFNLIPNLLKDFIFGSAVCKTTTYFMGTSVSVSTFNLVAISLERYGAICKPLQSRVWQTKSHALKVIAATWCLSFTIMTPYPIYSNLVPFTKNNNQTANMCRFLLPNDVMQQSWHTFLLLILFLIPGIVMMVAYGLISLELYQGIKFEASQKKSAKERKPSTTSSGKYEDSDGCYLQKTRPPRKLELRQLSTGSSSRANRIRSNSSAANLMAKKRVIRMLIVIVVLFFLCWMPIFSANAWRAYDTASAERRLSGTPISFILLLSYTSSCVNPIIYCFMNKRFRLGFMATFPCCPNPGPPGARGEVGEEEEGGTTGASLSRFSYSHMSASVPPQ
In words: Binding affinity to CCK1 receptor.

With `COC(=O)c1sc(C(F)(F)F)c(-c2ccccc2)c1S(=O)(=O)Nc1cc(Br)ccc1C(=O)N1CCCCC1`, the affinity in series [1] corresponds to a Ki of 7.94 µM. Moreover, the remaining at 0.5 h in series [2] and in series [3] was 0% each time.

The molecule `O=C(c1ccc(Br)cc1NS(=O)(=O)c1c(Cl)nc2sccn12)N1CCCCC1` gave a Ki in series [1] of 1.58 µM. Also, the remaining at 0.5 h in series [2] came out at 100%; in series [3], 7%.

For `COC(=O)c1csc(S(=O)(=O)Nc2cc(Br)ccc2C(=O)N2CCCCC2)c1OC`, affinity in series [1] was put at a Ki of 5.01 µM. Besides, the remaining at 0.5 h in series [2] and in series [3] was 0% throughout.

Regarding `O=C(NCc1ccc(S(=O)(=O)Nc2cc(Br)ccc2C(=O)N2CCCCC2)s1)c1ccccc1`, the Ki in series [1] is 6.31 µM. Further, the remaining at 0.5 h in series [2] and in series [3] was 0% in each case.

In series [1], `O=C(c1ccc(Br)cc1NS(=O)(=O)c1ccc2c(c1)OCCCO2)N1CCCCC1` gave an inhibition constant Ki of 2.51 µM. The remaining at 0.5 h in series [2] was determined as 9%; in series [3], 41%.

In series [1], `O=C(c1ccc(Br)cc1NS(=O)(=O)c1sc(Cl)cc1Br)N1CCCCC1` had a Ki of 0.794 µM. The results for the remaining at 0.5 h in series [2] and in series [3] were 68% and 2%, respectively.

The molecule `Cc1nc(-c2ccc(S(=O)(=O)Nc3cc(Br)ccc3C(=O)N3CCCCC3)s2)cs1` showed a Ki in series [1] of 3.98 µM. The figures for the remaining at 0.5 h in series [2] and in series [3] were 47% and 5%, respectively.

In series [1], `N#Cc1cccc(S(=O)(=O)Nc2cc(Br)ccc2C(=O)N2CCCCC2)c1` gave an inhibition constant (Ki) of 5.01 µM. For the same molecule, the values for the remaining at 0.5 h in series [2] and in series [3] were 100% and 7%, respectively.

As for `COC(=O)c1sccc1S(=O)(=O)Nc1cc(Br)ccc1C(=O)N1CCCCC1`, the Ki in series [1] is 1.58 µM. Besides, the figures for the remaining at 0.5 h in series [2] and in series [3] were 37% and 3%, respectively.

Consider `O=C(c1ccc(Br)cc1NS(=O)(=O)c1ccc(-c2cc(C(F)(F)F)on2)s1)N1CCCCC1`, for which the Ki in series [1] was 5.01 µM. For the same molecule, the remaining at 0.5 h was 87% in series [2] and 89% in series [3].

Take `O=C(c1ccc(Br)cc1NS(=O)(=O)c1ccc(C(F)(F)F)cc1Cl)N1CCCCC1`: the inhibition constant Ki in series [1] was 0.631 µM. Moreover, the remaining at 0.5 h in series [2] worked out at 49%; in series [3] it was 44%.

On to `O=C(c1cc(Cl)ccc1NS(=O)(=O)c1cccc2nsnc12)N1CCCCC1`, for which the Ki in series [4] is more than 10 µM.

The molecule `CSc1nccc(-c2ccc(S(=O)(=O)Nc3cc(Br)ccc3C(=O)N3CCCCC3)s2)n1` had a Ki in series [1] of 3.16 µM. Further, the results for the remaining at 0.5 h in series [2] and in series [3] were 39% and 63%, respectively.

Consider `O=C(c1ccc(Br)cc1NS(=O)(=O)c1csc2ccccc12)N1CCCCC1`, for which, in series [1], the affinity, expressed as Ki, was 3.16 µM. Besides, the remaining at 0.5 h stood at 19% in series [2] and 23% in series [3].

Consider `O=C(c1ccc(Br)cc1NS(=O)(=O)c1c(F)cccc1F)N1CCCCC1`, for which the affinity in series [1], expressed as Ki, was 0.501 µM. Moreover, the remaining at 0.5 h worked out at 78% in series [2] and 77% in series [3].

In turn, `O=C(c1ccc(Br)cc1NS(=O)(=O)c1ccc2nsnc2c1)N1CCCCC1` showed a Ki in series [1] of 5.01 µM. The remaining at 0.5 h in series [2] came to 23%; in series [3], 13%.

Turning to `O=C(c1ccc(Br)cc1NS(=O)(=O)c1cccc2nsnc12)N1CCCCC1`, the results for the remaining at 0.5 h in series [2] and in series [3] were 29% and 0%, respectively.

Regarding `Cc1c(S(=O)(=O)Nc2cc(Br)ccc2C(=O)N2CCCCC2)cnn1-c1ccccc1`, the Ki in series [1] was 7.94 µM. In addition, the remaining at 0.5 h in series [2] stood at 30%; in series [3], 85%.

For the molecule `COC(=O)c1c(C)oc(C)c1S(=O)(=O)Nc1cc(Br)ccc1C(=O)N1CCCCC1`, in series [1], the Ki is 0.501 µM. The remaining at 0.5 h in series [2] amounted to 11%; in series [3] it was 0%.

In turn, `Cc1ccc(S(=O)(=O)Nc2cc(Br)ccc2C(=O)N2CCCCC2)cc1[N+](=O)[O-]` had a Ki in series [1] of 2 µM. Moreover, the remaining at 0.5 h in series [2] came to 25%; in series [3], 3%.

Take `COC(=O)c1cc(S(=O)(=O)Nc2cc(Br)ccc2C(=O)N2CCCCC2)oc1C`: the Ki in series [1] was 5.01 µM. For the same molecule, the remaining at 0.5 h in series [2] stood at 100%; in series [3] it was 10%.

In turn, `Cc1nnc(-c2cccc(S(=O)(=O)Nc3cc(Br)ccc3C(=O)N3CCCCC3)c2)o1` showed a Ki in series [1] of 7.94 µM. In addition, the results for the remaining at 0.5 h in series [2] and in series [3] were 66% and 0%, respectively.
